Experiments:
Type in all cases: functional
U-251 = test: Cytotoxicity against human U251 cells assessed as cell growth at 10 uM after 48 hrs by SRB assay; settings: U-251, 48 h, read-out: Activity
Method in brief: (§1)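 NCI-60 single-dose screen at 10^-5 M. Adherent lines are grown in RPMI 1640 with 5% FBS and 2 mM L-glutamine, seeded at 5000–40,000 cells/well by doubling time, and preincubated 24 h at 37 °C in 5% CO2. Drug is added from DMSO stock diluted in medium, then 48 h. Cells are fixed in cold TCA (final 10%) for 60 min and stained with 0.4% SRB in 1% acetic acid. Growth is expressed as % of untreated control using time-zero plates.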

ACHN = test: Cytotoxicity against human ACHN cells assessed as cell growth at 10 uM after 48 hrs by SRB assay; settings: read-out: Activity
Method in brief: (§2)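 NCI-60 single-dose screen. Cell lines grown in RPMI 1640 with 5% FBS and 2 mM L-glutamine, plated at 5000–40,000 cells/well according to doubling time, then preincubated 24 h at 37 °C in 5% CO2. Compounds dissolved in DMSO, tested at 10^-5 M for 48 h. Adherent cells fixed with cold TCA (10% final) and stained with 0.4% SRB in 1% acetic acid. Growth expressed as percent of untreated control.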

HL-60(TB) = test: Cytotoxicity against human HL-60(TB) cells assessed as cell growth at 10 uM after 48 hrs by SRB assay; settings: HL-60, 48 h, read-out: Activity
Method in brief: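 NCI-60 single-dose screen: cells grown in RPMI 1640 with 5% FBS and 2 mM L-glutamine, plated at 5000–40,000 cells/well, preincubated 24 h at 37 °C, 5% CO2. Compound dissolved in DMSO, tested at 10^-5 M for 48 h. Cells TCA-fixed, sulforhodamine B stained. Growth expressed as percent of untreated control, referenced to time-zero plates.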

[1] = Cytotoxicity against human UACC257 cells assessed as cell growth at 10 uM after 48 hrs by SRB assay; settings: UACC-257, 48 h, read-out: Activity; method in brief: as §1
[2] = Cytotoxicity against human Hs578T cells assessed as cell growth at 10 uM after 48 hrs by SRB assay; settings: Hs-578T, read-out: Activity; method in brief: as §2
[3] = Cytotoxicity against human UO31 cells assessed as cell growth at 10 uM after 48 hrs by SRB assay; settings: UO-31, 48 h, read-out: Activity; method in brief: as §1
HOP-62 = test: Cytotoxicity against human HOP62 cells assessed as cell growth at 10 uM after 48 hrs by SRB assay; settings: HOP-62, 48 h, read-out: Activity; method in brief: as §2
SR = test: Cytotoxicity against human SR cells assessed as cell growth at 10 uM after 48 hrs by SRB assay; settings: read-out: Activity
Method in brief: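 Leukemia line, NCI-60 single-dose screen at 10^-5 M. Cells are grown in RPMI 1640 with 5% FBS and 2 mM L-glutamine, plated by doubling time, and preincubated 24 h at 37 °C with 5% CO2. After 48 h drug exposure, settled cells are fixed with 80% TCA (final 16%) and stained with SRB. Percent growth is calculated against untreated control and time-zero plates.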

BT-549 = test: Cytotoxicity against human BT549 cells assessed as cell growth at 10 uM after 48 hrs by SRB assay; settings: BT-549, 48 h, read-out: Activity; method in brief: as §2
SNB-19 = test: Cytotoxicity against human SNB19 cells assessed as cell growth at 10 uM after 48 hrs by SRB assay; settings: SNB-19, 48 h, read-out: Activity; method in brief: as §2
HCT-15 = test: Cytotoxicity against human HCT15 cells assessed as cell growth at 10 uM after 48 hrs by SRB assay; settings: HCT-15, 48 h, read-out: Activity; method in brief: as §2
SK-MEL-2 = test: Cytotoxicity against human SK-MEL-2 cells assessed as cell growth at 10 uM after 48 hrs by SRB assay; settings: SK-MEL-2, 48 h, read-out: Activity; method in brief: as §2
K562 = test: Cytotoxicity against human K562 cells assessed as cell growth at 10 uM after 48 hrs by SRB assay; settings: K562, 48 h, read-out: Activity; method in brief: as §2
OVCAR-3 = test: Cytotoxicity against human OVCAR3 cells assessed as cell growth at 10 uM after 48 hrs by SRB assay; settings: OVCAR-3, 48 h, read-out: Activity; method in brief: as §2
786-0 = test: Cytotoxicity against human 786-0 cells assessed as cell growth at 10 uM after 48 hrs by SRB assay; settings: 786-0, 48 h, read-out: Activity; method in brief: as §2
IGROV-1 = test: Cytotoxicity against human IGROV1 cells assessed as cell growth at 10 uM after 48 hrs by SRB assay; settings: IGROV-1, 48 h, read-out: Activity; method in brief: as §2
NCI-H23 = test: Cytotoxicity against human NCI-H23 cells assessed as cell growth at 10 uM after 48 hrs by SRB assay; settings: NCI-H23, 48 h, read-out: Activity; method in brief: as §2
MCF7 = test: Cytotoxicity against human MCF7 cells assessed as cell growth at 10 uM after 48 hrs by SRB assay; settings: MCF7, 48 h, read-out: Activity; method in brief: as §2
HT-29 = test: Cytotoxicity against human HT-29 cells assessed as cell growth at 10 uM after 48 hrs by SRB assay; settings: HT-29, 48 h, read-out: Activity; method in brief: as §2
M14 = test: Cytotoxicity against human M14 cells assessed as cell growth at 10 uM after 48 hrs by SRB assay; settings: M14, 48 h, read-out: Activity; method in brief: as §2
MDA-MB-468 = test: Cytotoxicity against human MDA-MB-468 cells assessed as cell growth at 10 uM after 48 hrs by SRB assay; settings: MDA-MB-468, 48 h, read-out: Activity; method in brief: as §2
UACC-62 = test: Cytotoxicity against human UACC62 cells assessed as cell growth at 10 uM after 48 hrs by SRB assay; settings: UACC-62, 48 h, read-out: Activity; method in brief: as §1
SK-MEL-5 = test: Cytotoxicity against human SK-MEL-5 cells assessed as cell growth at 10 uM after 48 hrs by SRB assay; settings: SK-MEL-5, 48 h, read-out: Activity; method in brief: as §2
RXF 393 = test: Cytotoxicity against human RXF393 cells assessed as cell growth at 10 uM after 48 hrs by SRB assay; settings: RXF 393, 48 h, read-out: Activity; method in brief: as §2
A498 = test: Cytotoxicity against human A498 cells assessed as cell growth at 10 uM after 48 hrs by SRB assay; settings: A498, 48 h, read-out: Activity; method in brief: as §2
MDA-MB-231 = test: Cytotoxicity against human MDA-MB-231 cells assessed as cell growth at 10 uM after 48 hrs by SRB assay; settings: MDA-MB-231, 48 h, read-out: Activity; method in brief: as §2

## CC1=NN(c2cn3c(-c4ccc(C)cc4)csc3n2)C(=O)C1
U-251
  growth at 10 µM: 94.1%
ACHN
  growth at 10 µM: 96.9%
HL-60(TB)
  growth at 10 µM: 110%
[1]
  growth at 10 µM: 100%
[2]
  growth at 10 µM: 109%
[3]
  growth at 10 µM: 71.6%
HOP-62
  growth at 10 µM: 99.2%
SR
  growth at 10 µM: 73.3%
BT-549
  growth at 10 µM: 111%
SNB-19
  growth at 10 µM: 100%
HCT-15
  growth at 10 µM: 103%
SK-MEL-2
  growth at 10 µM: 114%
K562
  growth at 10 µM: 80.5%
OVCAR-3
  growth at 10 µM: 110%
786-0
  growth at 10 µM: 101%
IGROV-1
  growth at 10 µM: 101%
NCI-H23
  growth at 10 µM: 95.5%
MCF7
  growth at 10 µM: 91.8%
HT-29
  growth at 10 µM: 118%
M14
  growth at 10 µM: 99.2%
MDA-MB-468
  growth at 10 µM: 102%
UACC-62
  growth at 10 µM: 74.1%
SK-MEL-5
  growth at 10 µM: 90%
RXF 393
  growth at 10 µM: 95.9%
A498
  growth at 10 µM: 99.2%
MDA-MB-231
  growth at 10 µM: 79%

From ChEMBL document CHEMBL3120060, “Synthesis, in vitro anticancer evaluation and in silico studies of novel imidazo[2,1-b]thiazole derivatives bearing pyrazole moieties” (2014)
